Data: PMC4310348 (Drug Design, Development and Therapy, 2015)
Converted amounts (≈) assume the structure as drawn.

What was measured:
[1] = test system: Gram-positive mastitis organisms (57); experiment: MIC testing; assay type: cell-based; details: all 57 Gram-positive bovine mastitis isolates
In short: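 MICs were run per CLSI guidelines for lipophilic compounds across the pooled bovine mastitis isolates. MIC was the lowest concentration preventing growth, judged visually and by OD600. MIC50 and MIC90 are the lowest concentrations inhibiting 50% and 90% of the whole collection.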

[2] = test system: Streptococcus agalactiae (12); experiment: MIC testing; assay type: cell-based
In short: (§1)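 Clinical bovine mastitis isolates from Australian dairy cattle, except MRSA isolates, which came from small-animal infections. Streptococci were speciated by biochemical tests and partial 16S rDNA sequencing. S. aureus was separated from coagulase-negative staphylococci by tube coagulase and latex agglutination. MICs followed CLSI guidelines for lipophilic compounds: lowest concentration preventing growth, judged visually and by OD600. MIC50/MIC90 were collated per species.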

[3] = test system: Staphylococcus aureus (20); experiment: MIC testing; assay type: cell-based
In short: as §1

[4] = test system: Coagulase-negative staphylococci (14); experiment: MIC testing; assay type: cell-based
In short: as §1

[5] = test system: Streptococcus uberis (11); experiment: MIC testing; assay type: cell-based
In short: as §1

[6] = test system: MRSA (10); experiment: MIC testing; assay type: cell-based, methicillin-resistant Staphylococcus aureus
In short: as §1

[7] = Solubility of lasalocid in various solvents and milk; assay type: physicochemical; details: thermodynamic from solid
In short: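 Excess solid test compound was added to each solvent and shaken for 24 hours. Samples were then filtered through 0.45 µm nylon, diluted and quantified by reversed-phase C8 HPLC with UV detection at 308 nm. The mobile phase was methanol:1.5% acetic acid (90:10) at 1.0 mL/min. All measurements were made in triplicate.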

[8] = pH-solubility determination of lasalocid; assay type: physicochemical
In short: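 pH–solubility used MilliQ water adjusted with NaOH/HCl, or Universal buffer adjusted with 0.2 M NaOH, over pH 1.8–8. The buffer contained boric, citric and phosphoric acids at 0.04 M each. Excess solid was shaken for 24 hours, filtered through 0.45 µm nylon, diluted and quantified by C8 HPLC-UV at 308 nm. Measurements were made in triplicate.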

[9] = Milk distribution study; assay type: in vivo, Lactating Holstein dairy cows; details: six doses of 150 or 300 mg at 12-hourly intervals per quarter (IVP 7, IVP 8)
In short: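 Lactating Holstein cows aged 2–10 years had two contralateral quarters challenged intramammarily with S. uberis. After mastitis was detected, quarters received a PVP–lasalocid solid dispersion in Miglyol 812/Aerosil R972 after each milking, six infusions 12-hourly. Milk was sampled at set times, with time 0 at the first dose. Samples of 100 µL were extracted with 900 µL methanol, centrifuged and analysed by C8 HPLC-UV at 308 nm.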

## CC[C@@H](C(=O)[C@@H](C)[C@@H](O)[C@H](C)CCc1ccc(C)c(O)c1C(=O)O)[C@H]1O[C@](CC)([C@H]2CC[C@](O)(CC)[C@H](C)O2)C[C@@H]1C [lasalocid]
[1]
  MIC50: 2 µg/mL (≈ 3.39 µM)
  MIC90: 4 µg/mL (≈ 6.77 µM)
[2]; Streptococcus agalactiae
  MIC50: 2 µg/mL (≈ 3.39 µM)
  MIC90: 4 µg/mL (≈ 6.77 µM)
[2]; n=12 isolates
  MIC range: 2 to 4 µg/mL
[3]; Staphylococcus aureus
  MIC50: 1 µg/mL (≈ 1.69 µM)
  MIC90: 1 µg/mL (≈ 1.69 µM)
[3]; n=20 isolates
  MIC range: 0.5 to 1 µg/mL
[4]
  MIC50: 1 µg/mL (≈ 1.69 µM)
  MIC90: 2 µg/mL (≈ 3.39 µM)
[4]; n=14 isolates
  MIC range: 0.5 to 2 µg/mL
[5]; Streptococcus uberis
  MIC50: 0.5 µg/mL (≈ 0.846 µM)
  MIC90: 0.5 µg/mL (≈ 0.846 µM)
[5]; n=11 isolates
  MIC range: 0.5 to 1 µg/mL
[6]; Staphylococcus aureus, MRSA
  MIC50: 0.5 µg/mL (≈ 0.846 µM)
  MIC90: 0.5 µg/mL (≈ 0.846 µM)
[6]; n=10 isolates from small animals
  MIC range: 0.25 to 0.5 µg/mL
[7]; DMSO, organic solvent or mixture
  solubility at 24 h: 298000 ± 42400 µg/mL (≈ 504000 µM)
[7]; MilliQ water, water
  solubility at 24 h: 750 ± 100 µg/mL (≈ 1270 µM)
[7]; methanol, organic solvent or mixture
  solubility at 24 h: 84700 ± 1630 µg/mL (≈ 143000 µM)
[7]; milk, plasma or biological fluid
  solubility at 24 h: 438 ± 13.1 µg/mL (≈ 741 µM)
[8]; MilliQ water with NaOH and HCl for pH adjustment
  Solubility at pH 1.8: non-detectable
[8]; Universal buffer
  Solubility at pH 1.8: nondetectable
[8]; Universal buffer, pH 8, aqueous buffer, thermodynamic from solid
  solubility at 24 h: 9.66 ± 0.04 µg/mL (≈ 16.4 µM)
[9]
  Time after the first dose until which high milk concentration was maintained: 72 h
  Time after the first treatment by which residues in milk were not detectable: ≤ 144 h
  Time of peak lasalocid concentration in milk after the first dose: 24 h
